Most compounds without a hit are left out; they make up all but 1.2% or so of the library.
ARNT TACC3 PPI: disruptors of ARNT/TACC3 protein interaction, primary screen, biochemical, AlphaScreen, single concentration; Transforming acidic coiled-coil-containing protein 3 (Homo sapiens), Q9Y6A5; AlphaScreen His-ARNT PAS-B/GST-TACC3 binding, luminescence; TACC3 fragment carries E629A point mutation; inhibition, % at 9.99 µM; actives 0.66% (n = 390,000);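 active = mean inhibition of replicates at least 50% and at least half of replicates each reaching 50%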
CAL PDZ FP-1: untagged CAL PDZ binding inhibitors, primary screen, biochemical, fluorescence polarization, HTS; purified CAL PDZ, TMR-peptide fluorescence polarization, 1 h; Golgi-associated PDZ and coiled-coil motif-containing protein (Homo sapiens), Q9HD26; actives 0.92% (n = 300,000); inhibition, % at 24.9 µM;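 active = mean inhibition of at least 30% with at least half of replicates also reaching 30%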
CAL PDZ FP-2: CAL PDZ peptide-binding inhibitors, primary screen, biochemical, fluorescence polarization, Cer-tagged CAL PDZ, HTS; Golgi-associated PDZ and coiled-coil motif-containing protein (Homo sapiens), Q9HD26; inhibition, % at 20 µM; actives 0.02% (n = 330,000); purified CAL PDZ, TMR-peptide fluorescence polarization, 1 h;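 active = highest replicate inhibition of at least 40%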
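Test system: purified CerCALP PDZ construct; Compound dosing: one concentration, 20 µM compound; Also added: TMR-labelled reporter peptide T*-PRC34 bound in PDZ groove; Read-out: inhibition from polarization loss; Controls: unlabelled peptide and DMSO controls; Signal: FP readout, S and P plane fluorescence; Incubation: 1 h at RT.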
CaV13 ICDI inh: Disruptors of the CACNA1D IQ motif to Ca2+-dependent inactivation inhibitor domain association, primary screening, Förster resonance energy transfer in intact living …; inhibition, % at 12.3 µM; actives 0.098% (n = 340,000); HEK cells, CFP/YFP FRET ICDI-IQ, plate reader, 10 min; percent FRET-ratio fall versus neutral wells;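 active = mean replicate inhibition of at least 30% and at least 1% of replicates passing that level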
ARNT Alpha ctr-1: AlphaScreen signal interference compounds, dose response, artefact control for ARNT-TACC3 interaction inhibitor project, biochemical, luminescence, cherry-pick; shares compounds with ARNT TACC3 PPI; His-ARNT PASB-GST AlphaScreen artifact counter-screen; AC50, µM (series often up to 68 µM); actives 50% (n = 1,200);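 active = every separate test run was called active for a drop in luminescence, with AC50 within twice the top valid dose, actives reach about 71 µM in these data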
ARNT Alpha ctr-2: AlphaScreen signal interference by compounds, dose response, artefact control for ARNT/TACC3 disruptor project, biochemical, dual-tagged ARNT, dry powder; Dual-tagged His-ARNT PASB-GST AlphaScreen artifact counter-screen; shares compounds with ARNT TACC3 PPI; actives 70% (n = 45); AC50, µM;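 active = luminescence drop, with half-maximal potency fitted within twice the sample's top valid dose, cut at about 70 µM in these data; inactive = the rest, including signal moving the wrong way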
A number is an active result; 0 = inactive; - = no result given; + = active, no number.

SMILES	ARNT TACC3 PPI	CAL PDZ FP-1	CAL PDZ FP-2	CaV13 ICDI inh	ARNT Alpha ctr-1	others
CSc1ccccc1NC(=O)CN(C)C(=O)COc1cccc2cccnc12	67	0	0	0	69µM
CCOc1ccc(C(=O)NC2CC(C)(C)NC(C)(C)C2)cc1	0	0	0	0	-
O=C(NCc1ccccc1)[C@H]1[C@H](CO)[C@H]2Cn3c(cccc3=O)[C@@H]1N2Cc1ccccn1	0	-	-	-	-
CCOc1cc(CNCc2ccccn2)cc(Cl)c1OCC	53	0	0	0	0
Cc1c(C(=O)NCCC#N)sc(=O)n1Cc1ccc(F)cc1	-	-	-	0	-
COc1ccc(OC)c(-n2c(=S)[nH]c3c(sc(=S)n3-c3ccccc3C)c2=O)c1	0	0	0	0	-
COc1ccc(NC(=O)N(C)C[C@@H]2Oc3ccc(NS(C)(=O)=O)cc3C(=O)N([C@H](C)CO)C[C@@H]2C)cc1	0	-	-	-	-
Cc1ccccc1N1CCN(Cc2nc(Cc3ccccc3)no2)CC1	0	0	0	0	-
Nc1ccccc1C(=O)N=Nc1[nH]c(N)c2ccccc12	61.6	0	0	0	55.7µM
COc1cc(NC(=O)C(=O)Nc2ccc3nc4n(c(=O)c3c2)CCCCC4)cc(OC)c1OC	50	0	0	0	0
Cc1ccc2[nH]c3c(c2c1)CCCC3=O	0	0	0	-	-
COc1ccc([N+](=O)[O-])cc1/C=N/NC(=O)CNC(=O)c1cccc(F)c1	51	0	0	0	0
O=c1oc2c3c4c(cc2s1)CCCN4CCC3	+	0	0	0	44µM
CC(C)CNC(=O)c1ccccc1-c1ccccc1C(=O)O	0	0	0	0	-
c1ccc(-c2ccc(SCc3cccnc3)nn2)nc1	57.6	0	0	0	14µM
N#CC1=C(N)Oc2c(ccc3cccnc23)C1c1ccccc1 (stereo not drawn)	57	0	0	0	71µM
COc1cccc(/C=N/NC(=O)CNC(=O)c2ccncc2)c1O	56	0	0	0	0
COCC(=O)N[C@H]1C=C[C@H](CC(=O)N2CCCCC2)O[C@@H]1CO	0	-	-	-	-
O=C(CSc1cccc2cccnc12)N/N=C/c1ccncc1	61.7	-	0	0	0
CCC(=O)NC(c1cc(Cl)c2cccnc2c1O)C1CC1 (stereo not drawn)	58	0	0	0	37µM
Cn1nnnc1SCC(=O)Nc1ccc2c(c1)OCCO2	0	-	0	0	-
O=c1[nH]c(=S)[nH]c2nc(-c3ccccc3)cnc12	0	0	0	0	-
COc1cc(CNCc2ccccn2)ccc1OCc1ccc(Cl)cc1Cl	55	0	0	0	0
CCCNC(=O)N1C[C@H](O)COC[C@@H]2O[C@@H](CC(=O)N3CCN(C)CC3)CC[C@H]21	0	-	-	-	-
O=C(NC1Cc2ccccc2C1)[C@H]1N[C@H]2c3cccc(=O)n3C[C@H]2[C@@H]1CO	+	-	-	-	0
SMILES	ARNT TACC3 PPI	CAL PDZ FP-1	CAL PDZ FP-2	CaV13 ICDI inh	ARNT Alpha ctr-1	others
CC1(c2ccccc2)NC(=O)N(CC(=O)Nc2nc(-c3ccccn3)cs2)C1=O (stereo not drawn)	61	0	0	0	56µM
CN1C(=O)c2cc(NC(=O)c3cccs3)ccc2OC[C@H]2O[C@H](CC(=O)NCCN3CCCCC3)CC[C@@H]21	0	-	-	-	-
COc1ccc(C#Cc2ccc3c(c2)[C@H]2[C@H](CCN2C(=O)c2ccccc2F)[C@H](CO)N3)cc1	0	-	-	-	-
O=C(c1cccc(F)c1)N1C[C@@H]2[C@H](c3ccccc31)[C@@H](CO)N2C(=O)Cc1ccccc1	0	-	-	-	-
Oc1c(Cl)cc(Cl)c(Cl)c1CN1CCOCC1	0	0	0	0	-
CCN(C(=O)CSc1nccn1C)c1cccc2ccccc12	68.2	0	0	0	0
CCOc1ccc(OCCC(=O)OCC(=O)Nc2cccc(S(=O)(=O)N3CCCCC3)c2)cc1	-	0	0	0	-
CN1CCN(C(=O)C[C@@H]2C=C[C@@H](NC(=O)Nc3ccccc3F)[C@H](CO)O2)CC1	0	-	-	-	-
C/C=C/c1ccc([C@H]2[C@@H](CO)N(Cc3ccccn3)[C@@H]2CNC(=O)CC)cc1	0	-	-	-	-
Cc1sc2ncnc(N/N=C/c3ccccc3O)c2c1C	54	-	0	0	41µM
Cc1cc(C)c(S(=O)(=O)N2CCOC2CNC(=O)C(=O)NCCCn2ccnc2)c(C)c1 (stereo not drawn)	62.9	0	0	0	42.4µM
CN1CCN(C2CCN(Cc3ccc(O)c4ncccc34)CC2)CC1	65	0	0	0	14µM
Cc1ccc(-n2c(SCC(N)=O)nnc2-c2ccccn2)cc1	55	0	-	-	0
Cc1nnc(NC(=O)c2ccc(S(=O)(=O)N3CCCCC3)cc2)o1	-	-	-	-	-	ARNT Alpha ctr-2=0
O=C(CSc1n[nH]c(=O)[nH]c1=O)N/N=C/c1ccccc1O	52	0	0	0	0
Cc1ccc(OCC(=O)N/N=C/c2cn(C)c3ccccc23)cc1	0	0	0	0	-
C[C@H](CO)N1C[C@H](C)[C@H](CN(C)C(=O)Nc2ccccc2)Oc2c(NC(=O)c3nc4ccccc4s3)cccc2C1=O	0	-	-	-	-
Oc1cccc2c(-c3nn[nH]n3)ccnc12	68	0	0	0	10µM
CN(Cc1ccc(Cl)s1)C(=O)CNC(=O)CNC(=O)c1ccc(Cl)cc1Cl	0	0	0	0	-
O=C(CN1CC(=O)Oc2ccccc21)OCC(=O)c1ccccc1	54	0	0	-	8.3µM
Cc1cc(=O)[nH]c(-n2ncc(C#N)c2N)n1	56	0	0	0	0
C[C@H]1CN([C@@H](C)CO)C(=O)c2cc(NC(=O)c3ccncc3)ccc2O[C@H]1CN(C)C(=O)Nc1cccc2ccccc12	0	-	-	-	-
COc1cc2c(cc1NC(=S)NC(=O)c1c(OC)cccc1OC)oc1ccccc12	0	0	0	0	-
c1ccc(CSc2ccc(-c3ccccn3)nn2)nc1	63.6	0	0	0	9.05µM
Oc1c(Cl)cc(CN2CCOCC2)c2cccnc12	71	0	0	0	7.3µM
CC(C)Cc1nnc(NC(=O)c2cccc(S(=O)(=O)N3CCOCC3)c2)s1	-	0	0	0	-	ARNT Alpha ctr-2=0

High-throughput results: PubChem, Broad Institute
